Bioassay records deposited in PubChem by several laboratories.
In the library only some 3.4% were active in any assay of this set; here they are far more common.
A3A deaminase: blocks human APOBEC3A ssDNA deamination; P31941; recombinant A3A, FAM/TAMRA ssDNA deamination fluorescence; inhibition, % at 20 µM; 330,000 tested, 0.41% active; AID 493011;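 active = at least 40% inhibition at 20 µM here, with at most 30% in a related deaminase screen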;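 note: plate controls were A3A with DMSO for no effect and wells lacking A3A enzyme for full effect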
Target sequence (P31941 whole entry, looked up): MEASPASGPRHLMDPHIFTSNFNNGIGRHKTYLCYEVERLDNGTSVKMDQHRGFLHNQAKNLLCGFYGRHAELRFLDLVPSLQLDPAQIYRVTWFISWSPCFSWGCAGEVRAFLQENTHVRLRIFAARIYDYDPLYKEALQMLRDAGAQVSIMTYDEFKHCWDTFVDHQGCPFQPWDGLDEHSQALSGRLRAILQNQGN
Arrestin-AP2 inh: blocks beta-arrestin peptide binding to AP2 adaptin; FITC-arrestin peptide / GST-AP2 beads, flow cytometry; AP2 beta2 appendage carries R879A mutation; inhibition, % at 10 µM; 340,000 tested, 0.31% active;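 active = inhibition above a set limit, near 3 SD of compounds lacking own fluorescence, cut at about 54% in these data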;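 note: plate controls were DMSO wells for no effect and 5 µM unlabelled arrestin peptide for full effect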
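System: GST-tagged AP2 beta2-adaptin appendage (R879A) on 4 µm glutathione beads / Reagent: FITC-arrestin peptide, 50 nM / Detection: HyperCyt-sampled flow cytometry, FL1 channel, ex 488/em 535 nm / Timing: 12 min plus 1 h, RT / Buffer or medium: PBS plus Tween 20 (0.05%) and BSA (0.1%)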
APOBEC3G inh: inhibitors of human APOBEC3G DNA deaminase | Q9HC16 | recombinant A3G, ssDNA deamination FAM/TAMRA fluorescence | 330,000 tested, 0.28% active | inhibition, % at 20 µM;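 active = inhibition of at least 40% at 20 µM, with no more than 30% in the related APOBEC3A deaminase screen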;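 note: plate controls were DMSO wells with A3G for no effect and wells lacking A3G enzyme for full effect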
UCH37 DUB inh: inhibitors of human deubiquitinating enzyme UCH37 | purified proteasome/UCH37, Ub-AMC cleavage fluorescence | Q9Y5K5 | 330,000 tested, 0.33% active | inhibition, % (test concentration not listed) | AID 588478;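 active = mean inhibition over replicate wells above about 20%, limit read from the data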;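 note: 0% = compound-free wells with enzyme and 100% = wells lacking proteasome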
Target sequence (Q9Y5K5 whole entry, looked up): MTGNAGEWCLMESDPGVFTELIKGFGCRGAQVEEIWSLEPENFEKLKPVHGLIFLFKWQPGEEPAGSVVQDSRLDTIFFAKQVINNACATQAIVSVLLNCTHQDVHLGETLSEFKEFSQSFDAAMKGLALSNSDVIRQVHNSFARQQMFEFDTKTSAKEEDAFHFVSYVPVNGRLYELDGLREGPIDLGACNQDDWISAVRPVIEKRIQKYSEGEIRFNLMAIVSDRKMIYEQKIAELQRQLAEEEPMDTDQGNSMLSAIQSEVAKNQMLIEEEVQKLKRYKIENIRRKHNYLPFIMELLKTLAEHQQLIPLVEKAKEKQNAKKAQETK
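Material: Human UCH37 enzyme supplied as purified proteasome complex | Schedule: 30 min preincubation with enzyme, 25 min cleavage at room temperature | Detection: AMC fluorescence 355/460 nm | Measure: % inhibition of Ub-AMC cleavage fluorescence | Controls: Wells without proteasome as full block, compound-free enzyme plus substrate as uninhibited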
PolyA inhibitor: inhibitors of polyadenylation in S. cerevisiae | S. cerevisiae SKY197-pL101 polyadenylation reporter, beta-gal luminescence; efflux-impaired pdr1/pdr3 knockout yeast; score 100 = 6 SD above DMSO | activity score, % at 12 µM | 300,000 tested, 0.02% active;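 active = lowest replicate activity score at least 50, where 100 means six control SD above control mean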;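 note: yeast exposed to compound for 9 h at 30 °C; higher score means more reporter readthrough which indicates perturbed polyadenylation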
AHR activator: activates the human aryl hydrocarbon receptor | P35869 | AHR-responsive luciferase reporter cells, luminescence | 320,000 tested, 2.5% active | AID 2796 | activation, % at 5 µM; in the data active = activation above about 47%;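 note: 0% = vehicle wells and 100% = reference agonist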
* = called active by the depositor.

How did O=[N+]([O-])c1cccc(-c2cc(-c3cc(Br)ccc3O)[nH]n2)c1 do in these assays?
A3A deaminase: 0; Arrestin-AP2 inh: -19; APOBEC3G inh: 0; UCH37 DUB inh: 2; PolyA inhibitor: -8; AHR activator: 10

Results for CNc1sc(C(=O)c2ccc(F)cc2)c(N)c1-c1nc2ccccc2s1 ?
A3A deaminase: 3; Arrestin-AP2 inh: 13; APOBEC3G inh: 0; UCH37 DUB inh: 4; PolyA inhibitor: -48; AHR activator: 32

What do the screens show for `CC(C)OCCCNC(=O)CCC(=O)NNc1nc2ccccc2c2nc(-c3ccccc3)nn12`?
A3A deaminase: -2; Arrestin-AP2 inh: 7; APOBEC3G inh: -5; UCH37 DUB inh: -2; PolyA inhibitor: -1; AHR activator: 27

Results for CCNC(=S)N(Cc1ccco1)Cc1cc2cc3c(cc2[nH]c1=O)OCCO3 ?
A3A deaminase: -3; Arrestin-AP2 inh: -13; APOBEC3G inh: -3; UCH37 DUB inh: -37; PolyA inhibitor: 3; AHR activator: 71*

What do the screens show for `Cc1ccc(NC(=O)c2ccccc2F)c(NC(=O)c2ccccc2F)c1`?
A3A deaminase: -3; Arrestin-AP2 inh: 35; APOBEC3G inh: -6; UCH37 DUB inh: 5; PolyA inhibitor: 6; AHR activator: 73*

Results for Cc1cccc(C=Nn2c(C)cc(C)c(C#N)c2=O)c1 ?
UCH37 DUB inh: 4

Results for O=C(NN=Cc1ccc(-c2ccccc2[N+](=O)[O-])o1)c1cncc(Br)c1 ?
UCH37 DUB inh: 8

How did Cc1ccsc1C1Nc2ccccc2-c2nc3ccccc3n21 (configuration not stated) do in these assays?
A3A deaminase: 1; Arrestin-AP2 inh: -5; APOBEC3G inh: 0; UCH37 DUB inh: inactive; PolyA inhibitor: -20; AHR activator: 82*

What do the screens show for `Cc1cccc(NS(=O)(=O)c2cccc(C(=O)NCC(c3ccco3)N3CCCCC3)c2)c1` (configuration not stated)?
A3A deaminase: 0; Arrestin-AP2 inh: 8; APOBEC3G inh: -4; UCH37 DUB inh: 1; PolyA inhibitor: 6; AHR activator: 1

Results for COc1ccc(/C(O)=C2\C(=O)C(=O)N(CCN(C)C)C2c2cccc(OC)c2OC)cc1 (configuration not stated) ?
A3A deaminase: -3; Arrestin-AP2 inh: -11; APOBEC3G inh: -7; UCH37 DUB inh: 6; PolyA inhibitor: -4; AHR activator: 0

What do the screens show for `COc1ccc(NC(=O)CC(C)=NNC(=O)c2cnccn2)cc1Cl`?
UCH37 DUB inh: 1

Results for COc1ccccc1NC(=O)c1sc2ncn(Cc3ccccc3C)c(=O)c2c1C ?
A3A deaminase: 0; Arrestin-AP2 inh: 1; APOBEC3G inh: -5; UCH37 DUB inh: -287; PolyA inhibitor: 12; AHR activator: 28

Results for N#C/C(=C(/O)c1cccs1)c1nc2ccccc2[nH]1 ?
A3A deaminase: -9; Arrestin-AP2 inh: 1; APOBEC3G inh: -5; UCH37 DUB inh: -117; PolyA inhibitor: -7; AHR activator: 54*

Results for O=[N+]([O-])c1cccc(-c2nc(-c3ccccn3)no2)c1 ?
A3A deaminase: -1; Arrestin-AP2 inh: 11; APOBEC3G inh: -6; UCH37 DUB inh: 2; PolyA inhibitor: -10; AHR activator: 68*

Results for O=C(NCc1nnc2c(C(F)(F)F)cc(Cl)cn12)c1cccnc1 ?
A3A deaminase: -1; Arrestin-AP2 inh: -9; APOBEC3G inh: -3; UCH37 DUB inh: -2; PolyA inhibitor: 2; AHR activator: 14

What do the screens show for `CC(=NNc1ccc(Cl)cc1)C(=NO)C(=O)Nc1ccccc1`?
UCH37 DUB inh: 0

Results for O=C1C=C(c2ccc3c(c2)OCO3)C[C@@H](c2ccc3c(c2)OCO3)C1 ?
A3A deaminase: -1; Arrestin-AP2 inh: 25; APOBEC3G inh: -10; UCH37 DUB inh: 1; AHR activator: 61*

Results for CCOc1ccccc1NC(=O)c1sc2ncn(CC(=O)N3CCOCC3)c(=O)c2c1C ?
A3A deaminase: -14; Arrestin-AP2 inh: 2; APOBEC3G inh: -2; UCH37 DUB inh: -17; PolyA inhibitor: -2; AHR activator: 55*

Results for Cc1ccc(S(=O)(=O)N2CCC(C(=O)NN=Cc3cccn3C)CC2)cc1 ?
UCH37 DUB inh: 3

What do the screens show for `O=S(=O)(Nc1ccc(-c2nc3cccnc3s2)cc1)c1cc(F)ccc1F`?
A3A deaminase: -13; Arrestin-AP2 inh: -5; APOBEC3G inh: -6; PolyA inhibitor: 23; AHR activator: 38

What do the screens show for `N#CCOc1ccccc1/C=C/c1nc2ccccc2c(=O)[nH]1`?
A3A deaminase: 1; Arrestin-AP2 inh: 2; APOBEC3G inh: -9; UCH37 DUB inh: -142; PolyA inhibitor: 12; AHR activator: 62*

What do the screens show for `O=C1C(Cl)=C(Nc2ccccc2O)C(=O)N1c1ccccc1`?
A3A deaminase: -4; Arrestin-AP2 inh: 43; APOBEC3G inh: -3; UCH37 DUB inh: 4; PolyA inhibitor: -3; AHR activator: 55*

Results for COc1ccc2nc(NC(=O)c3ccc([N+](=O)[O-])o3)sc2c1 ?
A3A deaminase: 4; Arrestin-AP2 inh: -6; APOBEC3G inh: -3; UCH37 DUB inh: 3; PolyA inhibitor: -41; AHR activator: 52*

Results for Nc1nc(NCCCN2CCOCC2)nc(Nc2ccc(Cl)cc2)c1[N+](=O)[O-] ?
A3A deaminase: 2; Arrestin-AP2 inh: 13; APOBEC3G inh: -6; UCH37 DUB inh: 8; PolyA inhibitor: -6; AHR activator: 74*

Results for CC1(C)CC(=NO)C(C(O)c2cccc([N+](=O)[O-])c2)C(C)(C)N1 (configuration not stated) ?
UCH37 DUB inh: 2

What do the screens show for `COc1ccc(/C=N/Nc2ccc([N+](=O)[O-])cc2)cc1Cn1cc([N+](=O)[O-])cn1`?
A3A deaminase: -1; Arrestin-AP2 inh: -13; APOBEC3G inh: -3; PolyA inhibitor: -37; AHR activator: 69*

What do the screens show for `COc1ccc(N/C=C(\C#N)c2ccc(OCCCF)cc2)cc1`?
A3A deaminase: 2; Arrestin-AP2 inh: 2; APOBEC3G inh: 3; UCH37 DUB inh: 4; PolyA inhibitor: 10; AHR activator: 8

How did COc1cc2cccc(OC)c(=O)c2c(O)c1OC do in these assays?
A3A deaminase: 7; Arrestin-AP2 inh: -8; APOBEC3G inh: 6; UCH37 DUB inh: 6; PolyA inhibitor: -4; AHR activator: 7

How did COCCN1CCc2c(C)nc3c(-c4ccc(OC)c(OC)c4)cnn3c21 do in these assays?
A3A deaminase: -2; Arrestin-AP2 inh: 3; APOBEC3G inh: -5; UCH37 DUB inh: -4; PolyA inhibitor: 9; AHR activator: 49*

Results for Nc1c(Cl)cc(C2=NCCn3c2c2ccc(C(F)(F)F)cc2[n+]3[O-])cc1Cl ?
A3A deaminase: -1; Arrestin-AP2 inh: 19; APOBEC3G inh: -5; UCH37 DUB inh: 4; PolyA inhibitor: 17; AHR activator: 54*

Results for O=C(Nc1cccnc1)Nc1ccc(Cl)cc1Cl ?
A3A deaminase: -2; APOBEC3G inh: -6; UCH37 DUB inh: 2; PolyA inhibitor: -2; AHR activator: 48*

What do the screens show for `CC1=NC(=O)C(N=Nc2ccccc2C(=O)O)N1c1ccccc1` (configuration not stated)?
A3A deaminase: -3; Arrestin-AP2 inh: 4; APOBEC3G inh: -6; UCH37 DUB inh: 21*; PolyA inhibitor: -11

How did Cc1ccc(Cl)cc1Nc1nc(-c2sc(NC(=O)c3cccc(Cl)c3)nc2C)cs1 do in these assays?
A3A deaminase: 2; APOBEC3G inh: -4; PolyA inhibitor: 6; AHR activator: 27

How did CS(=O)(=O)N(CC(=O)Nc1ccc(Br)cc1F)C1CCCCC1 do in these assays?
A3A deaminase: 0; Arrestin-AP2 inh: 52; APOBEC3G inh: -5; UCH37 DUB inh: 2; PolyA inhibitor: 9; AHR activator: 55*

What do the screens show for `CCCCNc1nc(N(C)c2ccccc2)nc(-n2ccnc2)n1`?
A3A deaminase: 3; Arrestin-AP2 inh: 3; APOBEC3G inh: -5; UCH37 DUB inh: 2; PolyA inhibitor: -15; AHR activator: 61*
